T cruzi inh = T. cruzi replication inhibition | inhibition, % (test concentration not listed) | 1.4% of 300,000 active | T. cruzi beta-gal in NIH3T3, luminescence, 90 h;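 active means mean inhibition across valid replicates above about 55%, limit read from the data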;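 further: signal also drops with host cell toxicity which is not excluded here; higher percent means less beta-gal luminescence so fewer parasites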
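System: Mouse NIH/3T3 fibroblasts infected with β-gal-expressing T. cruzi Tulahuen C4 | Quantity: NIH/3T3 cells, 5,000 per well | Reagent: 5000 reporter trypomastigotes per well | Dosing: Compound pinned at 50 nL/well, DMSO | Schedule: 3 h host attachment, then at least 90 h co-culture | Detection: GalScreen luminescence, 60 min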
PP1 inh = blocks human PP1-alpha phosphatase, a PP5 counter-screen; P62136; purified PP1alpha, OMFP fluorescence; inhibition, % at 6.7 µM; 0.9% of 320,000 active;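 active means inhibition above the mean inhibition of all tested compounds plus 3 SD, computed separately for each screening campaign, cut at about 15% in these data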
UBC13 inh = inhibitors of human UBC13 polyubiquitin chain formation; TR-FRET; 0.47% of 330,000 active; inhibition, % at 20 µM; in the data active means inhibition above about 45%, passing the limit was not always enough
Target sequence (P61088 whole entry, looked up): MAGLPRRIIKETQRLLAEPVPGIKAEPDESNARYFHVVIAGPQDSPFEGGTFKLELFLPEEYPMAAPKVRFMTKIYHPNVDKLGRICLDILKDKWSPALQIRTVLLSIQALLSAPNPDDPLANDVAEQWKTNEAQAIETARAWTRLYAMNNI
pCIP destab = compounds decreasing mouse p/CIP protein stability | Q05BA5 | F442A p/CIP-EGFP cells, EGFP fluorescence, 16 h | decrease of EGFP signal, % at 10 µM | 0.01% of 290,000 active | AID 1984;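 active means EGFP signal decrease of at least 30% at 10 µM or well 3 SD below plate mean, unless failing retest; inactive means the rest, including hits failing retest or dose response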
AI-2 QS modul = Vibrio harveyi AI-2 quorum sensing modulation; Vibrio harveyi JMH597 AI-2 luminescence/OD600 ratio, 9 h; stronger effect = lower value; strain lacks LuxN and CqsS sensors; 0 = neutral-control median; 0.4% of 300,000 active; activity change, % at 7.5 µM; in the data active means activity change below about -75%, passing the limit was not always enough;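 further: luminescence divided by OD600 gain over 9 h not by final OD600 alone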
PP1 inh confirm = human PP1 phosphatase inhibition, confirmation | 52% of 1,900 active | shares compounds with PP1 inh | inhibition, % at 6.7 µM | purified PP1alpha, OMFP substrate fluorescence;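 active means mean PP1 inhibition above a set limit taken from the earlier primary screen, cut at about 15% in these data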
PP5 counter = inhibits human PP5 phosphatase in PP1 counter-screen; shares compounds with PP1 inh; purified PP5c, OMFP fluorescence; inhibition, % at 6.7 µM; 4% of 1,900 active; AID 2360;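 active means mean PP5 inhibition over triplicate wells above about 9.5% taken from the earlier PP1 screen, limit read from the data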
Target sequence (P53041 whole entry, looked up): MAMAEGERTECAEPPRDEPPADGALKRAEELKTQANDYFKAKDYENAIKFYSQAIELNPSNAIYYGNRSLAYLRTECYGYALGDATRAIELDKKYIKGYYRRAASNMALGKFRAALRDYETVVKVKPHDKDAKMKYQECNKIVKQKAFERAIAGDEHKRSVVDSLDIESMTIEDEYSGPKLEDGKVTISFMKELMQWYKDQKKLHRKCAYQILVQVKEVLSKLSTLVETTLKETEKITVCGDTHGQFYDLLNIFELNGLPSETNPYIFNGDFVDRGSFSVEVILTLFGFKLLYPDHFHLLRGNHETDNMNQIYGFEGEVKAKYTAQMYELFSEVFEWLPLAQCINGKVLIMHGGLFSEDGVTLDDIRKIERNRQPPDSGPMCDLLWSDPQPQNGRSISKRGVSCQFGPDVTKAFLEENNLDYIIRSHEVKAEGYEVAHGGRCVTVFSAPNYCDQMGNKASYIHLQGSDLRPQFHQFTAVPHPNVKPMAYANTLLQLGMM
Hits are given with their value; i = inactive; nt = no result shown. Only some compounds are listed: those with a hit (about 2.8% of all), similar ones and a draw of the others.

SMILES	T cruzi inh	PP1 inh	UBC13 inh	pCIP destab	AI-2 QS modul	PP1 inh confirm	PP5 counter
O=C(Cn1cnc2ccccc2c1=O)NNC(=O)c1ccccc1	i	i	i	i	i	nt	nt
Cc1ccccc1NC(=O)Cn1c(O)c(N=NC(=O)c2ccccc2O)c2ccccc21	i	20.3	nt	i	i	23.8	i
O=C(Nc1ccccc1N1CCCC1)c1cccc(-c2cc3ccccc3oc2=O)c1	i	18.0	i	i	i	18.6	i
COc1cc(/C=N/NC(=O)COc2c(C)cc([N+](=O)[O-])cc2C)ccc1OC(=O)c1ccccc1Br	i	21	i	i	i	17	i
Cc1[nH]n(-c2ccccc2)c(=O)c1C=Nc1cnc2ccccc2c1	i	i	i	i	i	nt	nt
CCC(=O)N(CCc1ccc(OC)c(OC)c1)Cc1cc2ccc(C)cc2n2nnnc12	i	i	i	i	i	nt	nt
CCOC(=O)N1CCC(c2cc(=O)n3[nH]c(C)c(-c4ccc(F)cc4)c3n2)CC1	i	19	i	i	i	i	i
CC(C)(C)NC(=O)NC(=O)CSc1nncs1	i	i	i	i	i	nt	nt
Cc1ccc(/C=C/c2ccc3cccc(O)c3n2)s1	i	19.8	i	i	i	15.5	i
O=C(Nc1ccc(NC(=O)c2cccs2)c(Cl)c1)c1ccco1	i	i	i	i	i	nt	nt
Cc1ccccc1C(=O)N1CCc2cc(-c3nc(NC(=O)Cc4ccc5c(c4)OCO5)sc3C)ccc21	i	19.1	i	i	i	19.1	i
Cc1ccc(NC(=O)CN(C)C(=O)c2cc(-c3ccccc3)nn2-c2ccccc2)cc1	nt	nt	i	nt	nt	nt	nt
N#CC1=C2N=C(N)c3c(sc4c3CCCCC4)N2C2=C(C(=O)CCC2)C1c1ccccc1 (stereo unspecified)	i	18	i	i	i	i	i
Cc1cc(NC(=O)Cc2cccs2)no1	nt	27.7	i	i	nt	i	i
S=c1[nH]cnc2sc(-c3ccccc3)cc12	i	i	i	i	i	nt	nt
O=C(CSc1cn(CCNC(=O)c2ccc3ccccc3c2)c2ccccc12)NCc1ccco1	i	17.8	i	i	i	i	i
O=C(Nc1cc(Sc2ccccn2)cc([N+](=O)[O-])c1)c1cccc(F)c1	i	i	i	i	i	nt	nt
CCOc1ccc(NC(=O)C2C3C=CC4(O3)C2C(=O)N(Cc2cccnc2)C4C(=O)NC2CCCCC2)cc1 (stereo unspecified)	i	i	i	i	i	nt	nt
CCOc1ccc(CN2CCN(Cc3cn(CC)nc3C)CC2CCO)cc1 (stereo unspecified)	i	i	i	i	i	nt	nt
Cc1c(C#N)c2ccccc2n1CC(=O)NC(C)c1ccccc1 (stereo unspecified)	i	i	i	i	i	nt	nt
Cc1c(C(=O)OCC(=O)Nc2ccccc2OC(F)F)cccc1[N+](=O)[O-]	i	23	i	i	i	i	i
Cn1nc(C(F)(F)F)c(-c2ccccc2)c1NC(=O)c1nccnc1C(=O)O	i	25	i	i	i	i	i
Cc1c(Cl)ccc2c(C(N)=O)cc(-c3ccccn3)nc12	i	i	i	i	i	nt	nt
COC(=O)c1c(C)[nH]c(C(=O)OCC(=O)c2ccc(C)s2)c1C	nt	nt	i	nt	nt	nt	nt
COc1cccc(C(=O)N/N=C(/CCC(=O)O)c2ccccc2)c1	i	i	i	i	i	nt	nt
SMILES	T cruzi inh	PP1 inh	UBC13 inh	pCIP destab	AI-2 QS modul	PP1 inh confirm	PP5 counter
COc1ccc(/C=C/c2ccc3c(Br)ccc(O)c3n2)cc1	i	22.3	i	i	i	19.1	i
Cc1cc(C)nc(N/N=C/c2ccccc2Cl)n1	i	i	i	i	i	nt	nt
Cc1ccc(-n2nc3c(c2NC(=O)/C=C\c2ccc4c(c2)OCO4)CSC3)cc1	i	20	i	i	i	i	i
O=C1/C(=C\c2cccnc2)Sc2ccccc21	i	19	i	i	i	16	i
c1cc(CNc2ccc3c(c2)OCO3)ccn1	i	i	i	i	i	nt	nt
NC(=O)CC(NC(=O)c1ccc(Br)cc1)c1ccc(N2CCN(c3ccc(F)cc3)CC2)c([N+](=O)[O-])c1 (stereo unspecified)	i	21	i	i	i	i	i
CC(OC(=O)c1n[nH]c2ccccc12)C(=O)Nc1ccccc1[N+](=O)[O-] (stereo unspecified)	nt	i	i	nt	nt	nt	nt
COc1cccc(/C=C/c2ccc3cccc(O)c3n2)c1OC	i	20.0	i	i	i	16.8	i
COc1ccc2c(C#N)c3ccccn3c2c1	i	i	i	i	i	nt	nt
N#C/C(=C/c1cn(-c2ccccc2)nc1-c1cccc(OCc2ccc(F)cc2)c1)C(=O)NCCCn1ccnc1	63	22	i	i	i	i	i
Cn1c(=O)c(C(=O)NNC(=O)c2ccccc2Br)c(O)c2ccccc21	i	19.6	i	i	i	i	i
COCCNC(=O)c1cc(-c2cccnc2)nc2ccc(Br)cc12	i	i	i	i	i	nt	nt
CCc1ccc(N=C2NC(=O)/C(=C/c3cc(Br)c(OCC(=O)O)c(OC)c3)S2)cc1	i	30	i	i	i	21	i
Cc1cccc(NC(=O)Cn2c(C)c(C#N)c3ccccc32)c1C	i	21.3	i	i	i	19.1	i
Cc1cccc(C)c1-n1cccc1/C=C1\SC(=S)N(c2cccc(C(=O)O)c2)C1=O	i	21.8	i	i	i	22.7	i
COc1cc(/C=C/c2ccc3cccc(O)c3n2)cc(Cl)c1OC	i	18.1	i	i	i	26.4	i
CNC(=O)c1cc(C(=O)c2ccc(Cl)cc2)c(Br)[nH]1	i	i	i	i	i	nt	nt
O=C(Cn1cnc2sc(-c3ccccc3)cc2c1=O)NCc1ccco1	nt	21.5	i	i	nt	19.1	i
O=C(Nc1ccc(NC(=O)c2sc3ccccc3c2Cl)cc1Cl)c1ccco1	i	19.9	i	i	i	28.3	i
CC(=O)c1cccc(NC(=O)COC(=O)C2=COCCO2)c1	i	i	i	i	i	nt	nt
Cc1ccc(Cn2ccc(NC(=O)c3nn(C)cc3Cl)n2)cc1	i	i	i	i	i	nt	nt
NC1=NC[C@@H](Cc2ccc(O)cc2)N1CCc1cccc(F)c1	i	i	i	i	i	nt	nt
NC(=O)CC(NC(=O)c1ccc(Br)cc1)c1ccc(N2CCC(Cc3ccccc3)CC2)c([N+](=O)[O-])c1 (stereo unspecified)	i	20	i	i	i	i	i

Compound activity: PubChem BioAssay, several laboratories
